# Source: ChEMBL document CHEMBL1124981, “Binding of indolylalkylamines at 5-HT2 serotonin receptors: examination of a hydrophobic binding region” (J Med Chem, 1990)
# Assays:
# [1] = molecular target: Serotonin 2 (5-HT2) receptor (Rattus norvegicus, UniProt P30994+P08909+P14842); assay: Binding affinity against 5-hydroxytryptamine 2 receptor using [3H]ketanserin as radioligand; assay type: protein assay
# Method in brief: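 Rat brain tissue homogenized in 50 mM Tris-HCl, 0.5 mM Na2EDTA, 10 mM MgSO4, pH 7.4, and centrifuged twice at 30000g. Assay buffer adds 10 μM pargyline and 0.1% ascorbate.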
# [2] = molecular target: T1, 5-hydroxytryptamine receptor 1A (Rattus norvegicus, UniProt P19327); assay: Binding affinity against 5-hydroxytryptamine 1A receptor using [3H]-8-OH-DPAT as radioligand
# T1 sequence (P19327 whole entry): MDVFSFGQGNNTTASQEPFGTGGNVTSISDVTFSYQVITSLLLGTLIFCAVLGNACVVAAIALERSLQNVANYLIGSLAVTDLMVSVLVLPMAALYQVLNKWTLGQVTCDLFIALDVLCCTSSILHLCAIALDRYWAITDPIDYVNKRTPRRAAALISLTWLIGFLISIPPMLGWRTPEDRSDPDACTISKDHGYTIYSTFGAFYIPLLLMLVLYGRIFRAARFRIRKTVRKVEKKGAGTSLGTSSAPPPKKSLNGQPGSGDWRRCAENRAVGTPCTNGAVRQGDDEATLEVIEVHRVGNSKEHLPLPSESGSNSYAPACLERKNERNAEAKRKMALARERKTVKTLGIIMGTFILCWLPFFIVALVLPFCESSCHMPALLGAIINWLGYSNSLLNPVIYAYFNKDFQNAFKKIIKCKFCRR
# Method in brief: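 Rat hippocampal homogenate (5 mg tissue) with [3H]-8-OH-DPAT; 10 μM 8-OH-DPAT defines nonspecific binding. Buffer: 50 mM Tris-HCl, 0.5 mM Na2EDTA, 10 mM MgSO4, pH 7.4, 10 μM pargyline, 0.1% ascorbate.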
smiles,measurement,setting,value
CCCn1cc(CC(C)N)c2cc(OC)ccc21 (centres undefined),Ki,[1],635 nM
CCCn1ccc(CC(C)N)c1 (centres undefined),Ki,[2],> 10000 nM
same,Ki,[1],> 10000 nM
CC(N)Cc1c[nH]c2ccccc12 (centres undefined),Ki,[2],530 nM
CCCCCn1cc(CC(C)N)c2ccccc21 (centres undefined),Ki,[2],2400 nM
same,Ki,[1],100 nM
CCCc1cccc2c(CC(C)N)c[nH]c12 (centres undefined),Ki,[2],1000 nM
same,Ki,[1],1040 nM
CCCn1cc(CC(C)N)c2ccccc21 (centres undefined),Ki,[2],715 nM
same,Ki,[1],1550 nM
COc1ccc2c(c1)c(CC(C)N)cn2Cc1ccccc1 (centres undefined),Ki,[2],> 10000 nM
same,Ki,[1],250 nM
CC(N)Cc1cn(Cc2ccccc2)c2ccccc12 (centres undefined),Ki,[2],30 nM
same,Ki,[1],160 nM
CCCCCCCCn1cc(CC(C)N)c2ccccc21 (centres undefined),Ki,[2],78 nM
same,Ki,[1],280 nM
COc1ccc2[nH]cc(CC(C)N)c2c1 (centres undefined),Ki,[2],7 nM
same,Ki,[1],345 nM
CCCCCn1ccc(CC(C)N)c1 (centres undefined),Ki,[2],7500 nM
same,Ki,[1],5200 nM
CC(N)Cc1cc[nH]c1 (centres undefined),Ki,[2],> 10000 nM
same,Ki,[1],> 10000 nM
CCCCCc1cccc2c(CC(C)N)c[nH]c12 (centres undefined),Ki,[2],6850 nM
same,Ki,[1],140 nM
